# Measurements as given in ChEMBL document CHEMBL1145797, “Synthesis and antitumor activity of novel O-carbamoylmethyloxime derivatives of radicicol” (J Med Chem, 2003).
# Legend:
# [1] = Concentration to inhibit growth of normal rat K-ras-transformed cells (KNRK 5.2 cells) after 72 hr exposure; type: functional
# Summary of the method: (§1)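 Cells precultured 24 h in DMEM with 10% fetal calf serum, then exposed to drug for 72 h. Viability read by MTT assay. IC50 taken as concentration giving 50% growth inhibition relative to control cultures.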
# 3Y1 cell line = assay: Concentration to inhibit growth of normal rat fibroblast cells (3Y1-B cells) after 72 h exposure; type: functional, cell-based; details: 3Y1, 72 h; summary of the method: as §1
# [2] = biological target: Proto-oncogene tyrosine-protein kinase Src (Rattus norvegicus, UniProt Q9WUD9); assay: Inhibition of v-Src tyrosine kinase autophosphorylation in SR3Y1 cells after 15 hr exposure; type: cell-based
# Summary of the method: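 SR-3Y1 cells exposed to drug 15 h, lysed on ice 20 min in Tris pH 7.5 RIPA-type buffer with protease inhibitors and 1 mM vanadate. Equal-protein lysates run on SDS-PAGE, blotted with anti-phosphotyrosine antibody, HRP secondary, ECL detection. IC50 = concentration halving tyrosine phosphorylation.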
# [3] = Concentration to inhibit growth of v-src-transformed cells (SR-3Y1 cells) after 72 h exposure; type: functional; details: Rattus norvegicus, SR3Y1, 72 h; summary of the method: as §1
# NRK = assay: Concentration to inhibit growth of normal rat kidney epithelial cells (NRK cells) after 72 hr exposure; type: functional, cell-based; summary of the method: as §1
# Mus musculus [4] = assay: In vivo antitumor activity against BALB mice transplanted with human tumor (MX-1) Xenograft Model at a dose of 25 mg/kg by administering intravenously for 5 days and Mortality is calculated; type: functional; details: route intravenous
# Summary of the method: (§2)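 Adult BALB/c nu/nu mice (n = 5) inoculated sc in the flank with human tumor cells: MX-1 on day -14, A431 on day -18. Drug dissolved in cremophor EL/N,N-dimethylacetamide/physiological saline (7.5:5:87.5) and given iv once daily on days 0-4. Animals monitored for lethal toxicity and body weight loss.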
# Mus musculus [5] = assay: In vivo antitumor activity against BALB mice transplanted with human tumor (A431) Xenograft Model at a dose of 25 mg/kg by administering intravenously for 5 days and T/C value was calculated on 7th day; type: functional; details: dose 50 mg/kg; route intravenous; in the assay text read “50 mg/kg” for “25 mg/kg”
# Summary of the method: (§3)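 Adult BALB/c nu/nu mice (n = 5), tumor cells inoculated sc in the flank (MX-1 day -14, A431 day -18). Drug in cremophor EL/N,N-dimethylacetamide/saline (7.5:5:87.5), given iv daily days 0-4. Tumor volume = length × width²/2. T/C = mean V/V0 of treated over control. Mann–Whitney U test.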
# [6] = Percent depletion of Raf-1 protein expression after 40h exposure at 0.2 uM in KNRK5.2 cells; type: functional, cell-based; details: Rattus norvegicus
# Summary of the method: (§4)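 KNRK5.2 cells exposed to 0.2 µM drug for 40 h, then lysed. Equal-protein lysates Western blotted in duplicate for Raf-1 (rabbit polyclonal), phospho-MAPK (phosphospecific antibody) and total Erk2 (monoclonal). Read-out is % inhibition of phospho-Erk2 formation or % Raf-1 depletion.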
# Mus musculus [7] = organism: Mus musculus; assay: Dose required to produce lethal toxicity was determined; type: organism-based; details: in vivo; summary of the method: as §2
# Mus musculus [8] = assay: In vivo antitumor activity against BALB mice transplanted with human tumor (A431) Xenograft Model at a dose of 50 mg/kg by administering intravenously for 5 days and Mortality is calculated; type: functional; details: route intravenous; summary of the method: as §2
# Mus musculus [9] = assay: In vivo antitumor activity against BALB mice transplanted with human tumor (MX-1) using Xenograft Model at a dose of 50 mg/kg by administering intravenously for 5 days and T/C value was calculated on 11th day; type: functional; details: route intravenous; summary of the method: as §3
# [10] = Inhibition of K-ras-induced MAPK phosphorylation in KNRK5.2 cells after 40h exposure at 0.2 uM; type: functional; details: Rattus norvegicus; summary of the method: as §4
# Mus musculus [11] = assay: In vivo antitumor activity against BALB mice transplanted with human tumor (MX-1) Xenograft Model at a dose of 50 mg/kg by administering intravenously for 5 days and Mortality is calculated; type: functional; details: route intravenous; summary of the method: as §2
# Mus musculus [12] = assay: In vivo antitumor activity against BALB mice transplanted with human tumor (MX1) Xenograft Model at a dose of 25 mg/kg by administering intravenously for 5 days and T/C value was calculated on 11th day; type: functional; details: route intravenous; summary of the method: as §3
# Mus musculus [13] = assay: In vivo antitumor activity against BALB mice transplanted with human tumor (MX-1) using Xenograft Model at a dose of 100 mg/kg by administering intravenously for 5 days and T/C value is calculated on 14th day; type: functional; details: route intravenous
# Mus musculus [14] = assay: In vivo antitumor activity against BALB mice transplanted with human tumor (MX-1) using Xenograft Model at a dose of 100 mg/kg by administering intravenously for 5 days and mortality is calculated; type: functional; details: route intravenous; summary of the method: as §2
SMILES,IC50 [2] [nM],IC50 [1] [nM],IC50 (3Y1 cell line) [nM],IC50 [3] [nM],IC50 (NRK) [nM],also measured
C[C@@H]1C[C@H]2O[C@@H]2\C=C/C=C/C(=N\OCC(=O)Nc2ccccc2)Cc2c(Cl)c(O)cc(O)c2C(=O)O1,43,290,620,120,320,
C[C@@H]1C[C@H]2O[C@@H]2\C=C/C=C/C(=N\OCC(=O)N2CCCCC2)Cc2c(Cl)c(O)cc(O)c2C(=O)O1,25,14,8.3,6.1,18,Mortality (Mus musculus [4]): 0; T/C min (Mus musculus [5]): 0.44; Depletion [6]: 74%; Lethal toxicity (Mus musculus [7]): 100 mg/kg; Mortality (Mus musculus [8]): 0; T/C min (Mus musculus [9]): 0.17; inhibition at 0.2 µM [10]: 95%; Mortality (Mus musculus [11]): 0; T/C min (Mus musculus [12]): 0.54
COc1ccc(NC(=O)CO\N=C2/C=C/C=C\[C@H]3O[C@@H]3C[C@@H](C)OC(=O)c3c(O)cc(O)c(Cl)c3C2)cc1,390,81,100,58,260,
C[C@@H]1C[C@H]2O[C@@H]2\C=C/C=C/C(=N\OCC(=O)NC2CCCCC2)Cc2c(Cl)c(O)cc(O)c2C(=O)O1,210,73,67,5.7,190,
C[C@@H]1C[C@H]2O[C@@H]2\C=C/C=C/C(=N\OCC(=O)N2CCN(C)CC2)Cc2c(Cl)c(O)cc(O)c2C(=O)O1,,1500,1000,470,1200,
C[C@@H]1C[C@H]2O[C@@H]2\C=C/C=C/C(=N\OCC(=O)NCc2cccnc2)Cc2c(Cl)c(O)cc(O)c2C(=O)O1,> 1000,480,670,290,510,
C[C@@H]1C[C@H]2O[C@@H]2\C=C/C=C/C(=N\O)Cc2c(Cl)c(O)cc(O)c2C(=O)O1,56,39,90,26,80,Depletion [6]: 29%; T/C min (Mus musculus [13]): 0.49; inhibition at 0.2 µM [10]: 81%; Mortality (Mus musculus [14]): 0
C[C@@H]1C[C@H]2O[C@@H]2\C=C/C=C/C(=N\OCC(=O)N2CCC(C(N)=O)CC2)Cc2c(Cl)c(O)cc(O)c2C(=O)O1,,> 3000,> 3000,> 3000,> 3000,
C[C@@H]1C[C@H]2O[C@@H]2/C=C\C=C\C(=O)Cc2c(Cl)c(O)cc(O)c2C(=O)O1 [RADICICOL],180,110,700,59,290,
C[C@@H]1C[C@H]2O[C@@H]2\C=C/C=C/C(=N\OCC(=O)NCC2CCCCC2)Cc2c(Cl)c(O)cc(O)c2C(=O)O1,17,140,180,20,210,
C[C@@H]1C[C@H]2O[C@@H]2\C=C/C=C/C(=N\OCC(=O)N2CCC(N3CCCCC3)CC2)Cc2c(Cl)c(O)cc(O)c2C(=O)O1,,> 3000,> 3000,> 3000,3000,
C[C@@H]1C[C@H]2O[C@@H]2\C=C/C=C/C(=N\OCC(=O)N2CCC(O)CC2)Cc2c(Cl)c(O)cc(O)c2C(=O)O1,,> 3000,> 3000,> 3000,> 3000,
CCN(CC)c1ccc(NC(=O)CO\N=C2/C=C/C=C\[C@H]3O[C@@H]3C[C@@H](C)OC(=O)c3c(O)cc(O)c(Cl)c3C2)cc1,< 10,240,490,100,520,

# The next lines start with results.
IC50 [2] [nM],SMILES,IC50 [1] [nM],IC50 (3Y1 cell line) [nM],IC50 [3] [nM],IC50 (NRK) [nM],also measured
> 1000,CCOCCNC(=O)CO\N=C1/C=C/C=C\[C@H]2O[C@@H]2C[C@@H](C)OC(=O)c2c(O)cc(O)c(Cl)c2C1,230,390,93,260,
67,C[C@@H]1C[C@H]2O[C@@H]2\C=C/C=C/C(=N\OCC(=O)N2CCCCCC2)Cc2c(Cl)c(O)cc(O)c2C(=O)O1,6.4,< 4.1,< 4.1,7.3,
> 1000,C[C@@H]1C[C@H]2O[C@@H]2\C=C/C=C/C(=N\OCC(=O)NCCO)Cc2c(Cl)c(O)cc(O)c2C(=O)O1,2200,2800,1500,> 3000,
140,C[C@@H]1C[C@H]2O[C@@H]2\C=C/C=C/C(=N\OCC(=O)N2CCOCC2)Cc2c(Cl)c(O)cc(O)c2C(=O)O1,340,310,130,340,
360,COC(=O)CNC(=O)CO\N=C1/C=C/C=C\[C@H]2O[C@@H]2C[C@@H](C)OC(=O)c2c(O)cc(O)c(Cl)c2C1,570,790,240,700,
> 1000,C[C@@H]1C[C@H]2O[C@@H]2\C=C/C=C/C(=N\OCC(=O)NCCc2cccn2C)Cc2c(Cl)c(O)cc(O)c2C(=O)O1,380,600,84,1200,
> 1000,C[C@@H]1C[C@H]2O[C@@H]2\C=C/C=C/C(=N\OCC(=O)N(CCO)CCO)Cc2c(Cl)c(O)cc(O)c2C(=O)O1,2900,> 3000,1100,> 3000,
54,C[C@@H]1C[C@H]2O[C@@H]2\C=C/C=C/C(=N\OCC(=O)Nc2cccnc2)Cc2c(Cl)c(O)cc(O)c2C(=O)O1,120,200,51,240,
> 1000,CCN(CC)CCNC(=O)CO\N=C1/C=C/C=C\[C@H]2O[C@@H]2C[C@@H](C)OC(=O)c2c(O)cc(O)c(Cl)c2C1,> 3000,> 3000,2300,> 3000,
14,C[C@@H]1C[C@H]2O[C@@H]2\C=C/C=C/C(=N\OCC(=O)NC2CCCC2)Cc2c(Cl)c(O)cc(O)c2C(=O)O1,45,41,9.8,41,
70,C[C@@H]1C[C@H]2O[C@@H]2\C=C/C=C/C(=N\OCC(=O)N2CCCC2)Cc2c(Cl)c(O)cc(O)c2C(=O)O1,39,55,20,34,
